Reference: ChEMBL document CHEMBL1932920
Activity calls are given as the source filed them.

Experiments:
[1] = biological target: T1, Probable carboxylesterase 12 (Arabidopsis thaliana) (UniProt Q9SMN0); test: Binding affinity to CXE12 in Arabidopsis thaliana leaf extracts pre-incubated with 100 uM paraoxon for 30 mins at 5 uM after 1 hr using SDS-PAGE followed by nanoLC-ESI-MS/MS analysis
T1 sequence (whole entry): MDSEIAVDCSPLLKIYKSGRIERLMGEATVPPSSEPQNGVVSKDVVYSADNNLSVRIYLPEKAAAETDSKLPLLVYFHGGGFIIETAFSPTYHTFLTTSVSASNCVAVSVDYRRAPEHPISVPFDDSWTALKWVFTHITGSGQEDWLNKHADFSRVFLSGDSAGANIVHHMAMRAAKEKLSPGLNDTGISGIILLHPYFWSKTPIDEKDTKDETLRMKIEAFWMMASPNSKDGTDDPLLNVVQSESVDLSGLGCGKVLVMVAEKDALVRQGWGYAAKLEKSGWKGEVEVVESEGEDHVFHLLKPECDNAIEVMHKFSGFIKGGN
Method in brief: (§1)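 Extract from 2 g frozen leaves of 4-week-old A. thaliana Col-0, ground, taken up in water, cleared 5 min at 16,000×g. Labeled with 5 µM probe, biotinylated targets pulled down on avidin beads, run on 1D SDS–PAGE and fluorescence-scanned. Bands excised, digested in-gel, and analysed by nanoLC-ESI-MS/MS on LTQ Velos (C18, 5–40% acetonitrile over 90 min, 300 nL/min, positive mode, m/z 400–1600).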

[2] = biological target: T1, Probable carboxylesterase 12 (Arabidopsis thaliana); test: Binding affinity to Arabidopsis thaliana CXE12 overexpressed in agroin filtreated Nicotiana benthamiana leaf extracts pre-incubated with 100 uM paraoxon for 30 mins at 2 uM after 1 hr using SDS-PAGE followed by nanoLC-ESI-MS/MS analysis
Method in brief: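 CXE12 cDNA in binary vector, Agrobacterium GV3101 pMP90, co-infiltrated with p19 silencing-suppressor strain into 4-week-old N. benthamiana leaves (p19 alone as control). Leaf extracts preincubated 30 min with 100 µM paraoxon or DMSO, then labeled 1 h with 2 µM probe. Reactions stopped in gel loading buffer, proteins resolved on gels, fluorescence scanning.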

[3] = biological target: T2, Serine carboxypeptidase-like 48 (Arabidopsis thaliana) (UniProt Q56WF8); test: Binding affinity to SCPL48 in Arabidopsis thaliana leaf extracts pre-incubated with 100 uM paraoxon for 30 mins at 5 uM after 1 hr using SDS-PAGE followed by nanoLC-ESI-MS/MS analysis; method in brief: as §1
T2 sequence (whole entry): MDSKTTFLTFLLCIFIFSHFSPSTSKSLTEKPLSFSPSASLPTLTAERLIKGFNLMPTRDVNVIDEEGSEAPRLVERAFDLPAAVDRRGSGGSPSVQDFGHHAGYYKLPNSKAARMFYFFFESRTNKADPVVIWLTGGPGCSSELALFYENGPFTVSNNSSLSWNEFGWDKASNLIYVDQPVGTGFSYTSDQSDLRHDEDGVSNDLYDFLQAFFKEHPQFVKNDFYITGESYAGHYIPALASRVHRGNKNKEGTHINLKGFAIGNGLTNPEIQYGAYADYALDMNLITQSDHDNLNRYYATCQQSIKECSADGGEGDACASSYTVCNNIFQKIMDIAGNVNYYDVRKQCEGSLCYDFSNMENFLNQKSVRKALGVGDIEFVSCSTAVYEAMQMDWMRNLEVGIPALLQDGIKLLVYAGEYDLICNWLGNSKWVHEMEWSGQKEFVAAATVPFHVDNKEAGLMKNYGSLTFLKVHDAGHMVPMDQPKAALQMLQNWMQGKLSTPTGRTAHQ

[4] = biological target: T3, Probable carboxylesterase 7 (Arabidopsis thaliana) (UniProt Q9ZQ91); test: Binding affinity to CXE7 in Arabidopsis thaliana leaf extracts pre-incubated with 100 uM paraoxon for 30 mins at 5 uM after 1 hr using SDS-PAGE followed by nanoLC-ESI-MS/MS analysis; method in brief: as §1
T3 sequence (whole entry): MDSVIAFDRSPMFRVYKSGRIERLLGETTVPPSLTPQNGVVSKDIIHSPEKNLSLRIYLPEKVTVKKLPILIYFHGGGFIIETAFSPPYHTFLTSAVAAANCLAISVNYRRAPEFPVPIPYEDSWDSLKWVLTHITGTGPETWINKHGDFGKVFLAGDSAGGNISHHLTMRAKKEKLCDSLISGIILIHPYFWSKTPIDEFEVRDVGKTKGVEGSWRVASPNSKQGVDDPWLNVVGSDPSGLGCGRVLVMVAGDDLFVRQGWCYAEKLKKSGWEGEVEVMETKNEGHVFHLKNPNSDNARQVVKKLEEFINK

Arabidopsis thaliana [5] = test: Binding affinity to POPL in Arabidopsis thaliana leaf extracts pre-incubated with 100 uM paraoxon for 30 mins at 5 uM after 1 hr using SDS-PAGE followed by nanoLC-ESI-MS/MS analysis; method in brief: as §1
[6] = biological target: T1, Probable carboxylesterase 12 (Arabidopsis thaliana); test: Binding affinity to CXE12 in Arabidopsis thaliana leaf extracts at 4 to 20 uM after 1 hr using SDS-PAGE followed by nanoLC-ESI-MS/MS analysis
[7] = biological target: T3, Probable carboxylesterase 7 (Arabidopsis thaliana); test: Binding affinity to CXE7 in Arabidopsis thaliana leaf extracts at 4 to 20 uM after 1 hr using SDS-PAGE followed by nanoLC-ESI-MS/MS analysis
Arabidopsis thaliana [8] = test: Binding affinity to POPL in Arabidopsis thaliana leaf extracts at 4 to 20 uM after 1 hr using SDS-PAGE followed by nanoLC-ESI-MS/MS analysis
[9] = biological target: T2, Serine carboxypeptidase-like 48 (Arabidopsis thaliana); test: Binding affinity to SCPL48 in Arabidopsis thaliana leaf extracts at 4 to 20 uM after 1 hr using SDS-PAGE followed by nanoLC-ESI-MS/MS analysis

Measured: Activity

CCOP(=O)(CCOCCOCCOCCOC(=O)NCc1cn(CCCCCNC(=O)CCC(=O)N[C@@H](CCCCNC(=O)CCCCC[C@@H]2SC[C@@H]3NC(=O)N[C@@H]32)C(=O)NCCCCCNC(=O)c2ccc(-c3c4ccc(=[N+](C)C)cc-4oc4cc(N(C)C)ccc34)c(C(=O)[O-])c2)nn1)Oc1ccc([N+](=O)[O-])cc1 (some centres undefined)
active: [1] | [2] | [3] | [4] | Arabidopsis thaliana [5]

C#CCNC(=O)OCCOCCOCCOCCP(=O)(OCC)Oc1ccc([N+](=O)[O-])cc1 (centres undefined)
active: [6] | [7] | Arabidopsis thaliana [8] | [9]
